Test results taken from ChEMBL document CHEMBL2321684, “Novel hybrids of optically active ring-opened 3-n-butylphthalide derivative and isosorbide as potential anti-ischemic stroke agents” (J Med Chem, 2013).
Where a name gives a salt, the structure may show the parent alone. The source made the active and inactive calls. The rule behind the calls is not given here.

Tests used:
[1] = Antiplatelet aggregation activity in rabbit platelets assessed as inhibition of ADP-induced platelet aggregation incubated for 5 mins prior to ADP-challenge measured within 5 mins by Born's turbidimetric analysis; type: functional, cell-based; details: Oryctolagus cuniculus
[2] = Antiplatelet aggregation activity in rabbit platelets assessed as inhibition of arachidonic acid-induced platelet aggregation incubated for 5 mins prior to arachidonic acid-challenge measured within 5 mins by Born's turbidimetric analysis; type: functional, cell-based; details: Oryctolagus cuniculus
How it was run: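 Rabbit citrated PRP was adjusted to 400−450 × 10⁹ platelets/L and preincubated for 5 min at 37 °C with vehicle DMSO or compound at 0.1−1.6 mM (at least five concentrations). Aggregation was induced with arachidonic acid (0.33 mM, per the methods text). Maximum aggregation rate was recorded over 5 min by Born's turbidimetry, and IC₅₀ was derived from inhibition versus vehicle (mean ± SD).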

[3] = Antiplatelet aggregation activity in rabbit platelets assessed as inhibition of ADP-induced platelet aggregation at 1 mM incubated for 5 mins prior to ADP-challenge measured within 5 mins by Born's turbidimetric analysis relative to control; type: functional; details: Oryctolagus cuniculus
How it was run: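 Rabbit carotid blood was citrated (3.8%, 9:1). PRP was adjusted with PPP to 400−450 × 10⁹ platelets/L. PRP was preincubated with compound or DMSO for 5 min at 37 °C, then aggregation was induced with ADP at 10 μM. Maximum aggregation rate was recorded over 5 min using Born's turbidimetry. Inhibition % was calculated versus vehicle; n = 6, mean ± SD.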

Mus musculus = experiment: Antithrombotic activity in Swiss ICR mouse assessed as inhibition of collagen/adrenaline-induced acute systemic vascular thromboembolism at 160 mg/kg, po administered for 7 days prior to collagen/adrenaline-challenge measured up to 15 mins relative to control; type: functional, organism-based; set-up: dose 160 mg/kg
How it was run: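 Male Swiss ICR mice (30−35 g), n = 15 per group, dosed by gavage daily for 7 days in DMSO vehicle. Two hours after the last dose, mice received collagen (0.21 mg/kg) plus adrenaline (44.5 μg/kg) iv. Survival was monitored for 15 min and reported as % surviving.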

SMILES | IC50 [1] | IC50 [2] | inhibition at 1000 µM [3] | Activity (Mus musculus)
Clc1ccccc1CN1CCc2sccc2C1 [TICLOPIDINE HYDROCHLORIDE] | 360 µM |  |  | 
CCCC[C@H](OC(=O)CN1CCCC1)c1ccccc1C(=O)O[C@H]1CO[C@H]2[C@@H]1OC[C@H]2OC(=O)c1ccccc1[C@H](CCCC)OC(=O)CN1CCCC1 | 800 µM | 640 µM |  | 
CCCC[C@@H](OC(=O)CN1CCOCC1)c1ccccc1C(=O)O[C@H]1CO[C@H]2[C@@H]1OC[C@H]2OC(=O)c1ccccc1[C@@H](CCCC)OC(=O)CN1CCOCC1 | 940 µM | 800 µM |  | 
CCCC[C@@H](OC(=O)CN1CCN(CCO)CC1)c1ccccc1C(=O)O[C@H]1CO[C@H]2[C@@H]1OC[C@H]2OC(=O)c1ccccc1[C@@H](CCCC)OC(=O)CN1CCN(CCO)CC1 | 750 µM | 630 µM |  | 
CCCC[C@H](OC(=O)CN1CCN(C)CC1)c1ccccc1C(=O)O[C@@H]1CO[C@H]2[C@@H]1OC[C@@H]2O |  |  | 6.94% | 
CC(=O)Oc1ccccc1C(=O)O [ASPIRIN] |  | 140 µM |  | Active
CCCC[C@@H](OC(C)=O)c1ccccc1C(=O)O[C@H]1CO[C@H]2[C@@H]1OC[C@H]2OC(=O)c1ccccc1[C@@H](CCCC)OC(C)=O | 710 µM | 570 µM |  | 
CCCC[C@H](OC(=O)CN1CCN(C)CC1)c1ccccc1C(=O)O |  |  | 6.94% | 
CCCC[C@@H](OC(=O)CN1CCCC1)c1ccccc1C(=O)O[C@H]1CO[C@H]2[C@@H]1OC[C@H]2OC(=O)c1ccccc1[C@@H](CCCC)OC(=O)CN1CCCC1 | 1000 µM | 910 µM |  | 
CCCC[C@@H](OC(=O)CN1CCN(C)CC1)c1ccccc1C(=O)O[C@H]1CO[C@H]2[C@@H]1OC[C@H]2OC(=O)c1ccccc1[C@@H](CCCC)OC(=O)CN1CCN(C)CC1 | 360 µM | 270 µM |  | 
CCCC[C@H](OC(C)=O)c1ccccc1C(=O)O[C@H]1CO[C@H]2[C@@H]1OC[C@H]2OC(=O)c1ccccc1[C@H](CCCC)OC(C)=O | 330 µM | 210 µM |  | 
CCCC[C@H](OC(=O)CN1CCN(CCO)CC1)c1ccccc1C(=O)O[C@H]1CO[C@H]2[C@@H]1OC[C@H]2OC(=O)c1ccccc1[C@H](CCCC)OC(=O)CN1CCN(CCO)CC1 | 490 µM | 360 µM |  | 
CCCC[C@H](OC(=O)CN1CCN(C)CC1)c1ccccc1C(=O)O[C@H]1CO[C@H]2[C@@H]1OC[C@H]2O[N+](=O)[O-] |  |  | 6.94% | 
CCCC[C@H](OC(=O)CN1CCN(C)CC1)c1ccccc1C(=O)O[C@@H]1CO[C@H]2[C@@H]1OC[C@@H]2O[N+](=O)[O-] |  |  | 6.94% | 
CCCC[C@H](OC(=O)CN1CCN(C)CC1)c1ccccc1C(=O)O[C@H]1CO[C@H]2[C@@H]1OC[C@H]2O |  |  | 6.94% | 
CCCC[C@H](OC(=O)CN1CCOCC1)c1ccccc1C(=O)O[C@H]1CO[C@H]2[C@@H]1OC[C@H]2OC(=O)c1ccccc1[C@H](CCCC)OC(=O)CN1CCOCC1 | 450 µM | 320 µM |  | 
O[C@@H]1CO[C@H]2[C@@H]1OC[C@@H]2O [ISOSORBIDE] | 1350 µM | 1680 µM | 6.94% | 
